Measured values reported in ChEMBL document CHEMBL1821702, “8,8-Dimethyldihydroberberine with improved bioavailability and oral efficacy on obese and diabetic mouse models” (Bioorg Med Chem, 2010).
Calls of active or inactive are those of the source. No cut-off for these calls is given here.

Tests used:
[1] = Stability in acidic buffer at pH 2 after 6 hrs by HPLC; assay type: physicochemical; settings: acidic buffer, pH 2
In short: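 A 0.5 mg/mL solution in acetonitrile was adjusted to pH 2 with H3PO4 and analyzed over 6 h by HPLC. Conditions: C18 column at 25 °C, 58% acetonitrile in 0.05 mol/L KH2PO4/0.005 mol/L SDS, 1 mL/min, detection at 320 nm.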

[2] = Aqueous solubility of compound in distilled water; assay type: physicochemical
In short: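 Excess solid was suspended in distilled water and stirred 24 h at 25 ± 0.5 °C. The suspension was filtered, and dissolved concentration was measured by HPLC.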

[3] = Oral bioavailability in 12 hrs fasting Sprague-Dawley rat at 20 mg/kg; assay type: ADME, organism-based; settings: in vivo
Mus musculus [4] = experiment: Antidiabetic activity in C57BLKS/J-db/db mouse assessed as alleviation of glucose tolerance at 50 mg/kg/day, po for 3 weeks by intraperitoneal glucose tolerance test; assay type: functional, organism-based
In short: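 Male and female C57BLKS/J-db/db mice, randomized at 6 weeks of age by body weight and fed glucose, were gavaged once daily in vehicle (0.5% microcrystalline cellulose, 1.6% lactose). For ipGTT, D-glucose was given at 2 g/kg ip, and blood glucose was read by glucometer at 0, 15, 30, 60, 90 and 120 min.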

Mus musculus [5] = experiment: Antidiabetic activity in C57BLKS/J-db/db mouse assessed as decrease in fed blood glucose level at 50 mg/kg/day, po for 3 weeks; assay type: functional; set-up: scale not given: the % may be the effect or the level left
Mus musculus [6] = experiment: Antidiabetic activity in C57BLKS/J-db/db mouse assessed as decrease in fed blood glucose level at 50 mg/kg/day, po for 4 weeks; assay type: functional; set-up: scale not given: the % may be the effect or the level left
Mus musculus [7] = experiment: Antidiabetic activity in C57BLKS/J-db/db mouse assessed as reduction of fasting blood glucose level at 50 mg/kg/day, po for 3 weeks; assay type: functional; set-up: scale not given: the % may be the effect or the level left
Mus musculus [8] = experiment: Antiobese activity in C57BLKS/J-db/db mouse assessed as decrease in plasma triglyceride level at 50 mg/kg/day, po […]; assay type: functional
In short: (§1)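 db/db mice were gavaged once daily in 0.5% microcrystalline cellulose/1.6% lactose vehicle for 6 weeks and killed after the final dose. Plasma triglycerides were measured with a colorimetric triglyceride assay kit.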

Mus musculus [9] = experiment: Toxicity in C57BLKS/J-db/db mouse assessed as change in body weight at 50 mg/kg/day, po for 6 weeks; assay type: organism-based; set-up: route oral; settings: in vivo, 1008 h
In short: (§2)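 db/db mice (half male, half female) were dosed by oral gavage daily for 6 weeks in 0.5% microcrystalline cellulose/1.6% lactose vehicle. Body weight and food intake were recorded daily. Mice were killed after the final dose, and liver and fat depots were weighed and expressed relative to body weight.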

Mus musculus [10] = experiment: Toxicity in C57BLKS/J-db/db mouse assessed as change in food intake at 50 mg/kg/day, po for 6 weeks; assay type: organism-based; set-up: route oral; settings: in vivo, 1008 h; in short: as §2
Mus musculus [11] = experiment: Toxicity in C57BLKS/J-db/db mouse assessed as reduction in liver weight at 50 mg/kg/day, po for 6 weeks; assay type: organism-based; set-up: route oral; scale not given: the % may be the effect or the level left; settings: in vivo, 1008 h; in short: as §2
Mus musculus [12] = experiment: Antidiabetic activity in C57BLKS/J-db/db mouse assessed as decrease in area under curve at 50 mg/kg/day, po for 4 weeks by insulin tolerance test; assay type: functional; set-up: scale not given: the % may be the effect or the level left
Mus musculus [13] = experiment: Toxicity in C57BLKS/J-db/db mouse assessed as increase in subcutaneous fat at 50 mg/kg/day, po for 6 weeks; assay type: organism-based; set-up: route oral; settings: in vivo, 1008 h; in short: as §2
Mus musculus [14] = experiment: Antidiabetic activity in high fat diet-fed C57BL/6J mouse assessed as decrease in blood glucose level at 250 mg/kg/day, po for 4 weeks measured after 60 mins by intraperitoneal glucose tolerance test; assay type: functional, organism-based
In short: (§3)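 High-fat-diet (60 kcal%, 8 weeks) male C57BL/6J mice were randomized by body weight and fed glucose, then dosed orally once daily in cellulose/lactose vehicle. ipGTT was done at 4 weeks: D-glucose 2 g/kg ip, glucometer readings at 0, 15, 30, 60, 90 and 120 min. n = 5–8.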

Mus musculus [15] = experiment: Antidiabetic activity in high fat diet-fed C57BL/6J mouse assessed as decrease in blood glucose level at 250 mg/kg/day, po for 4 weeks measured after 120 mins by intraperitoneal glucose tolerance test; assay type: functional, organism-based; in short: as §3
Mus musculus [16] = experiment: Antidiabetic activity in C57BLKS/J-db/db mouse assessed as reduction of fasting blood glucose level at 250 mg/kg/day, po for 5 weeks; assay type: functional, organism-based
Mus musculus [17] = experiment: Antiobese activity in high fat diet-fed C57BL/6J mouse assessed as decrease in plasma triglyceride level at 250 mg/kg/day, po for 6 weeks; assay type: functional; set-up: scale not given: the % may be the effect or the level left
In short: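 DIO male C57BL/6J mice received daily oral dosing in cellulose/lactose vehicle for 6 weeks and were killed after the final dose. Plasma and liver triglycerides were measured by triglyceride assay kit, and fat depots were weighed.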

Mus musculus [18] = experiment: Antidiabetic activity in high fat diet-fed C57BL/6J mouse assessed as decrease in plasma insulin level at 250 mg/kg/day, po for 4 weeks; assay type: functional; set-up: scale not given: the % may be the effect or the level left
In short: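 DIO male C57BL/6J mice (60 kcal% fat diet for 8 weeks) were gavaged daily in 0.5% microcrystalline cellulose/1.6% lactose vehicle. Plasma insulin was determined by ELISA after 4 weeks of treatment. Mean ± SE, n = 5–8.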

Mus musculus [19] = experiment: Antiobese activity in C57BLKS/J-db/db mouse assessed as decrease in plasma triglyceride level at 250 mg/kg/day, po […]; assay type: functional; set-up: scale not given: the % may be the effect or the level left; in short: as §1

Row | Structure (SMILES) | decrease in content after 6 h at 6 h [1] | solubility [2] | bioavailability [3] | Activity (Mus musculus [4]) | Activity (Mus musculus [5]) | Activity (Mus musculus [6]) | Activity (Mus musculus [7]) | Activity (Mus musculus [8]) | Activity (Mus musculus [9]) | Activity (Mus musculus [10]) | Activity (Mus musculus [11]) | Activity (Mus musculus [12]) | Activity (Mus musculus [13]) | Activity (Mus musculus [14]) | Activity (Mus musculus [15]) | Activity (Mus musculus [16]) | Activity (Mus musculus [17]) | Activity (Mus musculus [18]) | Activity (Mus musculus [19])
1 | COc1ccc2c(c1OC)CN1CCc3cc4c(cc3C1=C2)OCO4 [DIHYDROBERBERINE] | 17% | < 1000 µg/mL | 2.65% | inactive | 25% | 18% | 17% | inactive | Non-toxic | Non-toxic | 11% | 12% | 14% |  |  |  |  |  | 
2 | CN(C)C(=N)NC(=N)N [METFORMIN] |  |  |  |  |  |  |  |  |  |  |  | 14% |  | Active | Active | Active | 33% | 43% | 23%
